Results reported in ChEMBL document CHEMBL1821556, “Structure-activity relationships of antitubercular nitroimidazoles. 3. Exploration of the linker and lipophilic tail of ((s)-2-nitro-6,7-dihydro-5H-imidazo[2,1-b][1,3]oxazin-6-yl)-(4-trifluoromethoxybenzyl)amine (6-amino PA-824)” (J Med Chem, 2011).
≈ marks a conversion by molar mass, not a printed value.

Tests used:
[1] = tested on: Mycobacterium tuberculosis; assay: Bactericidal activity against Mycobacterium tuberculosis assessed as minimum concentration required for anaerobicidal activity; type: functional
Outline: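 Minimum anaerobicidal concentration (μM) against non-replicating Mtb. Run multiple times in two independent laboratories, with discrepant results repeated until concordant. Values are averages of multiple measurements ± SD.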

Liver [2] = assay: Intrinsic clearance in mouse liver microsome at 5 mg/kg, iv after 24 hrs by LC/MS/MS analysis; type: ADME; details: microsomes
Liver [3] = assay: Half life in mouse liver microsome at 5 mg/kg, iv after 24 hrs by LC/MS/MS analysis; type: ADME; details: microsomes
[4] = tested on: Mycobacterium tuberculosis; assay: Antitubercular activity against Mycobacterium tuberculosis; type: functional
Outline: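 Whole-cell assay against replicating Mtb, scored as MIC99 in μM. Run multiple times in two independent laboratories, with discrepant results repeated until concordant. Values are averages of multiple measurements ± SD.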

[5] = Elimination half life in mouse at 5 mg/kg, iv by LC/MS/MS analysis; type: ADME, organism-based; parameters: dose 5 mg/kg, route intravenous; details: in vivo, read-out: beta t1/2 (converted)
Outline: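 Single intravenous dose of 5mg/kg, using the supernatant of a centrifuged formulation. Blood was sampled at time points from 1min to 24h after dosing. Plasma was extracted and analysed by LC/MS/MS. Pharmacokinetic parameters, including elimination half-life, came from non-compartmental analysis.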

[6] = Solubility of the compound at pH 6.8; type: physicochemical; details: buffer
[7] = Solubility of the compound; type: physicochemical
Outline: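 Solubility was measured in buffer at pH 6.8 and reported in μg/mL.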

Row | Compound | Activity [1] | CL (Liver [2]) | t1/2 (Liver [3]) | MIC99 [4] | half-life [5] | solubility [6] | solubility [7] | solubility ([6]; read-out: solubility)
1 | O=[N+]([O-])c1cn2c(n1)OC[C@@H](NCc1ccc(OC(F)(F)F)c(Cl)c1)C2 | 4.2 µM | 103.4 µL/min/mg | 13.4 min | 0.12 µM (≈ 0.0471 µg/mL) | 258 min | – | – | –
2 | CN1CCN(c2cc(OC(F)(F)F)ccc2CN[C@@H]2COc3nc([N+](=O)[O-])cn3C2)CC1 | 33 µM | – | – | 2.2 µM (≈ 1 µg/mL) | – | – | – | –
3 | O=[N+]([O-])c1cn2c(n1)OC[C@@H](NCc1ccc(OC(F)(F)F)cc1OC1CC1)C2 | 2 µM | 150.7 µL/min/mg | 9.2 min | 0.06 µM (≈ 0.0249 µg/mL) | – | 11 µg/mL (≈ 26.5 µM) | – | –
4 | O=[N+]([O-])c1cn2c(n1)OC[C@@H](OCc1ccc(OC(F)(F)F)c(F)c1)C2 | 7.5 µM | – | – | 0.17 µM (≈ 0.0641 µg/mL) | – | – | – | –
5 | O=[N+]([O-])c1cn2c(n1)OC[C@@H](NCc1ccc(OC(F)(F)F)cc1Br)C2 | 2 µM | – | – | 0.09 µM (≈ 0.0393 µg/mL) | – | – | – | –
6 | O=CN(Cc1ccc(OC(F)(F)F)cc1)[C@@H]1COc2nc([N+](=O)[O-])cn2C1 | 12.5 µM | – | – | 0.79 µM (≈ 0.305 µg/mL) | – | – | – | –
7 | O=[N+]([O-])c1cn2c(n1)OC[C@@H](OCc1ccc(OC(F)(F)F)c(O)c1)C2 | 8.3 µM | – | – | 0.14 µM (≈ 0.0525 µg/mL) | – | – | – | –
8 | O=[N+]([O-])c1cn2c(n1)OC[C@@H](NCc1ccc(OC(F)(F)F)cc1F)C2 | 2.5 µM | 95.6 µL/min/mg | 14.5 min | 0.12 µM (≈ 0.0452 µg/mL) | – | 72 µg/mL (≈ 191 µM) | – | –
9 | O=[N+]([O-])c1cn2c(n1)OC[C@@H](NCc1ccc(OC(F)(F)F)c(F)c1)C2 | 4.2 µM | 58.7 µL/min/mg | 23.6 min | 0.12 µM (≈ 0.0452 µg/mL) | – | – | – | –
10 | CCCCC(N[C@@H]1COc2nc([N+](=O)[O-])cn2C1)c1ccc(OC(F)(F)F)cc1 (mixture of isomers) | 4.4 µM | – | – | 0.15 µM | – | – | – | –
11 | O=[N+]([O-])c1cn2c(n1)OC[C@@H](NCc1ccc(OC(F)(F)F)cc1Oc1ccccc1)C2 | 4.4 µM | 216.6 µL/min/mg | 6.4 min | 0.06 µM (≈ 0.027 µg/mL) | – | 3 µg/mL (≈ 6.66 µM) | – | –
12 | O=[N+]([O-])c1cn2c(n1)OC[C@@H](NCc1ccc(OC(F)(F)F)cc1O)C2 | 4.4 µM | 96.9 µL/min/mg | 14.3 min | 0.09 µM (≈ 0.0337 µg/mL) | – | 25 µg/mL (≈ 66.8 µM) | – | –
13 | O=[N+]([O-])c1cn2c(n1)OC[C@@H](NCc1ccc(OC(F)(F)F)cc1N1CCOCC1)C2 | 10 µM | – | – | 0.15 µM (≈ 0.0665 µg/mL) | – | – | – | –
14 | O=C(c1ccccc1)N(Cc1ccc(OC(F)(F)F)cc1)[C@@H]1COc2nc([N+](=O)[O-])cn2C1 | >50 µM | – | – | 8.8 µM (≈ 4.07 µg/mL) | – | – | – | –
15 | O=[N+]([O-])c1cn2c(n1)OC[C@@H](NCc1ccc(OC(F)(F)F)c(N3CCOCC3)c1)C2 | 7 µM | – | – | 0.15 µM (≈ 0.0665 µg/mL) | – | – | – | –
16 | O=[N+]([O-])c1cn2c(n1)OC[C@@H](NCc1ccc(OC(F)(F)F)cc1OCc1ccccc1)C2 | 7.5 µM | – | – | 0.24 µM (≈ 0.111 µg/mL) | – | – | – | –
17 | NC(=O)C(N[C@@H]1COc2nc([N+](=O)[O-])cn2C1)c1ccc(OC(F)(F)F)cc1 (mixture of isomers) | 30 µM | – | – | 0.41 µM | – | – | – | –
18 | CN(Cc1ccc(OC(F)(F)F)cc1)[C@@H]1COc2nc([N+](=O)[O-])cn2C1 | 2.5 µM | 124.9 µL/min/mg | 11 min | 0.15 µM (≈ 0.0558 µg/mL) | – | 10 µg/mL (≈ 26.9 µM) | – | –
19 | COc1cc(CN[C@@H]2COc3nc([N+](=O)[O-])cn3C2)ccc1OC(F)(F)F | 2.1 µM | – | – | 0.07 µM (≈ 0.0272 µg/mL) | – | – | – | –
20 | O=C(c1cccc(Cl)c1)N(Cc1ccc(OC(F)(F)F)cc1)[C@@H]1COc2nc([N+](=O)[O-])cn2C1 | 21 µM | – | – | 7.5 µM (≈ 3.73 µg/mL) | – | – | – | –
21 | O=[N+]([O-])c1cn2c(n1)OC[C@@H](OCc1ccc(OC(F)(F)F)cc1)C2 [PRETOMANID] | 8.8 µM | – | – | 0.63 µM (≈ 0.226 µg/mL) | – | – | – | –
22 | O=[N+]([O-])c1cn2c(n1)OC[C@@H](NCc1ccc(OC(F)(F)F)cc1OCC1CC1)C2 | 4.2 µM | 866.3 µL/min/mg | 1.6 min | 0.1 µM (≈ 0.0428 µg/mL) | – | 6 µg/mL (≈ 14 µM) | – | –
23 | COc1cc(OC(F)(F)F)ccc1CN[C@@H]1COc2nc([N+](=O)[O-])cn2C1 | 5.2 µM | – | – | 0.23 µM (≈ 0.0893 µg/mL) | – | – | – | –

Row | Compound | Activity [1] | CL (Liver [2]) | t1/2 (Liver [3]) | MIC99 [4] | half-life [5] | solubility [6] | solubility [7] | solubility ([6]; read-out: solubility)
24 | COc1cc(CO[C@@H]2COc3nc([N+](=O)[O-])cn3C2)ccc1OC(F)(F)F | 4.2 µM | – | – | 0.13 µM (≈ 0.0506 µg/mL) | – | – | – | –
25 | O=C(c1ccc(Cl)cc1)N(Cc1ccc(OC(F)(F)F)cc1)[C@@H]1COc2nc([N+](=O)[O-])cn2C1 | 7.8 µM | – | – | 1.3 µM (≈ 0.646 µg/mL) | – | – | – | –
26 | CC(N[C@@H]1COc2nc([N+](=O)[O-])cn2C1)c1ccc(OC(F)(F)F)cc1 (mixture of isomers) | 5.6 µM | – | – | 0.44 µM | – | – | – | –
27 | CN1CCN(c2cc(CN[C@@H]3COc4nc([N+](=O)[O-])cn4C3)ccc2OC(F)(F)F)CC1 | 7.8 µM | – | – | 0.17 µM (≈ 0.0776 µg/mL) | – | – | – | –
28 | CCNC(=O)N(Cc1ccc(OC(F)(F)F)cc1)[C@@H]1COc2nc([N+](=O)[O-])cn2C1 | 69 µM | – | – | 17 µM (≈ 7.3 µg/mL) | – | – | – | –
29 | CCC(N[C@@H]1COc2nc([N+](=O)[O-])cn2C1)c1ccc(OC(F)(F)F)cc1 (mixture of isomers) | 3.1 µM | – | – | 0.36 µM | – | – | – | –
30 | CC(C)N(Cc1ccc(OC(F)(F)F)cc1)[C@@H]1COc2nc([N+](=O)[O-])cn2C1 | 11 µM | 433 µL/min/mg | 3.2 min | 0.34 µM (≈ 0.136 µg/mL) | – | < 2 µg/mL | – | –
31 | CC(=O)N(Cc1ccc(OC(F)(F)F)cc1)[C@@H]1COc2nc([N+](=O)[O-])cn2C1 | >50 µM | – | – | 50 µM (≈ 20 µg/mL) | – | – | – | –
32 | O=[N+]([O-])c1cn2c(n1)OC[C@@H](NCc1ccc(OC(F)(F)F)c(O)c1)C2 | 7.5 µM | 61.9 µL/min/mg | 22.4 min | 0.16 µM (≈ 0.0599 µg/mL) | 24 min | – | – | –
33 | O=[N+]([O-])c1cn2c(n1)OC[C@@H](NC(CO)c1ccc(OC(F)(F)F)cc1)C2 (mixture of isomers) | 11 µM | – | – | 0.3 µM | – | – | – | –
34 | O=C(c1ccccc1Cl)N(Cc1ccc(OC(F)(F)F)cc1)[C@@H]1COc2nc([N+](=O)[O-])cn2C1 | >50 µM | – | – | 5.6 µM (≈ 2.78 µg/mL) | – | – | – | –
35 | O=[N+]([O-])c1cn2c(n1)OC[C@@H](NCc1ccc(OC(F)(F)F)cc1N1CCCCC1)C2 | 11 µM | – | – | 0.21 µM (≈ 0.0927 µg/mL) | – | – | – | –
36 | O=[N+]([O-])c1cn2c(n1)OC[C@@H](NCc1ccc(OC(F)(F)F)cc1Cl)C2 | 2.1 µM | 69.7 µL/min/mg | 19.9 min | 0.13 µM (≈ 0.0511 µg/mL) | – | 30 µg/mL (≈ 76.4 µM) | – | –
37 | CCC(=O)N(Cc1ccc(OC(F)(F)F)cc1)[C@@H]1COc2nc([N+](=O)[O-])cn2C1 | – | – | – | – | – | – | Insoluble | –
38 | CCCC(N[C@@H]1COc2nc([N+](=O)[O-])cn2C1)c1ccc(OC(F)(F)F)cc1 (mixture of isomers) | 3.8 µM | – | – | 0.27 µM | – | – | – | –
39 | O=[N+]([O-])c1cn2c(n1)OC[C@@H](NC(c1ccc(OC(F)(F)F)cc1)c1ncco1)C2 (mixture of isomers) | 7.8 µM | – | – | 0.4 µM | – | – | – | –
40 | O=[N+]([O-])c1cn2c(n1)OC[C@@H](NCc1ccc(OC(F)(F)F)c(Oc3ccccc3)c1)C2 | 3.9 µM | 149 µL/min/mg | 9.3 min | 0.14 µM (≈ 0.0631 µg/mL) | – | – | – | < 2 µg/mL
41 | COC(=O)c1cc(CN[C@@H]2COc3nc([N+](=O)[O-])cn3C2)ccc1OC(F)(F)F | 11 µM | – | – | 0.14 µM (≈ 0.0583 µg/mL) | – | – | – | –
42 | CCCN(Cc1ccc(OC(F)(F)F)cc1)[C@@H]1COc2nc([N+](=O)[O-])cn2C1 | 3.8 µM | 407 µL/min/mg | 3.4 min | 0.11 µM (≈ 0.044 µg/mL) | – | < 2 µg/mL | – | –
43 | O=[N+]([O-])c1cn2c(n1)OC[C@@H](NCc1ccc(OC(F)(F)F)cc1)C2 | 14 µM | – | – | 0.36 µM (≈ 0.129 µg/mL) | – | – | – | –
44 | O=[N+]([O-])c1cn2c(n1)OC[C@@H](NC(CCO)c1ccc(OC(F)(F)F)cc1)C2 (mixture of isomers) | 23 µM | – | – | 0.13 µM | – | – | – | –
45 | O=[N+]([O-])c1cn2c(n1)OC[C@@H](NC(c1ccc(OC(F)(F)F)cc1)c1ncc[nH]1)C2 (mixture of isomers) | 17 µM | – | – | 0.52 µM | – | – | – | –
